From ChEMBL document CHEMBL1153241, “2,3,5-Trisubstituted pyridines as selective AKT inhibitors-Part I: Substitution at 2-position of the core pyridine for ROCK1 selectivity” (Bioorg Med Chem Lett, 2010)

What was measured:
[1] = target: T1, RAC-alpha serine/threonine-protein kinase (Homo sapiens, UniProt P31749); assay: Inhibition of full length AKT1
[2] = target: Rho-associated protein kinase 1 (Homo sapiens, UniProt Q13464); assay: Inhibition of ROCK1
[3] = Selectivity ratio of IC50 for ROCK1 to IC50 for AKT1
[4] = target: T1, RAC-alpha serine/threonine-protein kinase; assay: Inhibition of truncated AKT1
Outline: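 AKT1 construct truncated to lack the PH domain. IC50 measured with ATP at or below its Km. At least two determinations (n ≥ 2).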

[5] = target: T1, RAC-alpha serine/threonine-protein kinase; assay: Inhibition of AKT1 in human BT474 cells assessed as phosphorylation of GSK3; type: cell-based, BT-474

Rho-associated protein kinase 1, sequence (Q13464 whole entry): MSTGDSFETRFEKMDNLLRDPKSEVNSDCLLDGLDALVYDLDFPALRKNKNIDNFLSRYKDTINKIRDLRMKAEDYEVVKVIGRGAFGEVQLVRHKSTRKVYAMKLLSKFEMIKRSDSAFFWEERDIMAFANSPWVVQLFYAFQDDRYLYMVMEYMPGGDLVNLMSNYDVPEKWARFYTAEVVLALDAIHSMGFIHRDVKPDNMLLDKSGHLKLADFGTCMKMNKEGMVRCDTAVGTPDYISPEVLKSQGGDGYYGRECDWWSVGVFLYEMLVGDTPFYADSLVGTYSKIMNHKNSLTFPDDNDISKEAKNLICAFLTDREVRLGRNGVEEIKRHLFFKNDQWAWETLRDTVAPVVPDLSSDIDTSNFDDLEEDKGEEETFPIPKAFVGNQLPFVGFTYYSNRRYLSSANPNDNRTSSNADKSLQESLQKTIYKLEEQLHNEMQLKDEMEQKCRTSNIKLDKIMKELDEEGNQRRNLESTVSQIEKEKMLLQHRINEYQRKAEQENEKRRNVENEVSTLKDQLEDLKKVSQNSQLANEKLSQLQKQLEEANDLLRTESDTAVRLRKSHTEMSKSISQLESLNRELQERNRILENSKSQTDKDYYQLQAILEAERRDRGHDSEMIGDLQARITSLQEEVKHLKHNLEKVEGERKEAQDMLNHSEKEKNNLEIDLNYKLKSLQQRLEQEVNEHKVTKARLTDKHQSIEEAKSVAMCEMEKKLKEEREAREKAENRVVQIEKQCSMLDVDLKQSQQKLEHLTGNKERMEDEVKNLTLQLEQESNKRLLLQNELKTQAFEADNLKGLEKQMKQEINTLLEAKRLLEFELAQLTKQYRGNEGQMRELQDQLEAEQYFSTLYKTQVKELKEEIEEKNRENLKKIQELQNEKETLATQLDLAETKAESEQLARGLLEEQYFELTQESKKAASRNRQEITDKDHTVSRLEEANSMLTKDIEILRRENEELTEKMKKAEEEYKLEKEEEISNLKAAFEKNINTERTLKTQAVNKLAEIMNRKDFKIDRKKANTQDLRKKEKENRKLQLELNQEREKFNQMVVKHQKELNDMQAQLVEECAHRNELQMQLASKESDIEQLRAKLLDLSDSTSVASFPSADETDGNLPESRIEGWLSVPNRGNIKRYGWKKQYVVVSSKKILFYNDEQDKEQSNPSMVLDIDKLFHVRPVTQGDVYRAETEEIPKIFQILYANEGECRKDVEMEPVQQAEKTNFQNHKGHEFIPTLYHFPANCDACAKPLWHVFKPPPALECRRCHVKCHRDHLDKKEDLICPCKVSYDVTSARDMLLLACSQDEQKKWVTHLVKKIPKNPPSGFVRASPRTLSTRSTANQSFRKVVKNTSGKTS
T1 sequence (P31749 whole entry): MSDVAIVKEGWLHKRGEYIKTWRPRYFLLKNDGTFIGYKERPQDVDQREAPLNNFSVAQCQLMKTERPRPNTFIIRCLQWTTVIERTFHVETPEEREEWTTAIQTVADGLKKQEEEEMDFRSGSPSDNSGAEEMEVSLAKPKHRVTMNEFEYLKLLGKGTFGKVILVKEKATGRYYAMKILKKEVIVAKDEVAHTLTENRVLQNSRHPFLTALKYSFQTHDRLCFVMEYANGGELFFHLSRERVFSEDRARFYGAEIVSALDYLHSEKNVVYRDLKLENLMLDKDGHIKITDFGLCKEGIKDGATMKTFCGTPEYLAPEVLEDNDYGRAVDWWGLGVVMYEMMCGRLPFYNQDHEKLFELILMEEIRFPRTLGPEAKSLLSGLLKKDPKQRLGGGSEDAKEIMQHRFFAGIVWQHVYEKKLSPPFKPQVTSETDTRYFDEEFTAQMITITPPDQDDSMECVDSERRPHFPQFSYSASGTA

| IC50 [1] [nM] | IC50 [2] [nM] | Ratio IC50 [3] | IC50 [4] [nM] | IC50 [5] [nM] | Compound |
| --- | --- | --- | --- | --- | --- |
| 0.8 |  |  |  | 220 | Cc1n[nH]c2ccc(-c3cc(OC[C@@H](N)Cc4c[nH]c5cc(F)ccc45)cnc3-c3ccoc3)cc12 |
| 1 |  |  |  | 360 | Cc1n[nH]c2ccc(-c3cc(OC[C@@H](N)Cc4c[nH]c5ccc(F)cc45)cnc3-c3ccoc3)cc12 |
| 15 | > 10000 |  |  |  | Cc1n[nH]c2ccc(-c3cc(OC[C@@H](N)Cc4ccccc4)cnc3-c3ccc[nH]3)cc12 |
| 13 |  |  |  | 6800 | Cc1n[nH]c2ccc(-c3cc(OC[C@@H](N)Cc4c[nH]c5ccncc45)cnc3-c3ccoc3)cc12 |
|  |  |  |  | 500 | Cc1n[nH]c2ccc(-c3cc(OC[C@@H](N)Cc4c[nH]c5ccccc45)cnc3-c3ccoc3)cc12 |
| 1 |  |  |  | 260 | Cc1n[nH]c2ccc(-c3cc(OC[C@@H](N)Cc4c[nH]c5c(F)cccc45)cnc3-c3ccoc3)cc12 |
| 10 | 5200 |  |  |  | Cc1n[nH]c2ccc(-c3cc(OC[C@@H](N)Cc4ccccc4)cnc3-c3ccoc3)cc12 |
| 79 | > 10000 |  |  |  | Cc1n[nH]c2ccc(-c3cc(OC[C@@H](N)Cc4ccccc4)cnc3-c3cccc(O)c3)cc12 |
| 10 |  |  |  | 4300 | Cc1n[nH]c2ccc(-c3cc(OC[C@@H](N)Cc4c[nH]c5cccnc45)cnc3-c3ccoc3)cc12 |
| 0.8 |  |  |  | 84 | Cc1occc1-c1ncc(OC[C@@H](N)Cc2c[nH]c3ccccc23)cc1-c1ccc2[nH]nc(C)c2c1 |
| 8 |  |  |  | 930 | Cc1n[nH]c2ccc(-c3cc(OC[C@@H](N)Cc4c[nH]c5ncccc45)cnc3-c3ccoc3)cc12 |

The next lines start with the molecule.

| Compound | IC50 [1] [nM] | IC50 [2] [nM] | Ratio IC50 [3] | IC50 [4] [nM] | IC50 [5] [nM] |
| --- | --- | --- | --- | --- | --- |
| Cc1n[nH]c2ccc(-c3cc(OC[C@@H](N)Cc4ccccc4)cnc3-c3ccsc3)cc12 | 50 | 6000 |  |  |  |
| COc1ccccc1-c1ncc(OC[C@@H](N)Cc2ccccc2)cc1-c1ccc2[nH]nc(C)c2c1 | 100 | > 10000 |  |  |  |
| Cc1n[nH]c2ccc(-c3cc(OC[C@@H](N)Cc4ccccc4)cnc3-c3ccccc3)cc12 | 50 | > 10000 | > 200 |  |  |
| Cc1n[nH]c2ccc(-c3cc(OC[C@@H](N)Cc4ccccc4)cnc3-c3cc(F)ccc3O)cc12 |  | 9800 |  | 10 |  |
| Cc1n[nH]c2ccc(-c3cc(OC[C@@H](N)Cc4ccccc4)cnc3-c3ccco3)cc12 |  | 1290 |  | 790 |  |
| Cc1n[nH]c2ccc(-c3cc(OC[C@@H](N)Cc4ccccc4)cnc3-c3cc(Cl)ccc3O)cc12 | 3 | 7600 | > 2000 |  |  |
| Cc1n[nH]c2ccc(-c3cc(OC[C@@H](N)Cc4ccccc4)cnc3C#CCCO)cc12 | 720 | > 10000 |  |  |  |
| Cc1n[nH]c2ccc(-c3cc(OC[C@@H](N)Cc4ccccc4)cnc3-c3cccs3)cc12 | 79 | 2500 |  |  |  |
| Cc1n[nH]c2ccc(-c3cc(OC[C@@H](N)Cc4ccccc4)cnc3C#CC(C)(C)O)cc12 |  | > 10000 |  | 10500 |  |
| Cc1n[nH]c2ccc(-c3cc(OC[C@@H](N)Cc4ccccc4)cnc3-c3ccccc3O)cc12 | 15 | 9500 |  |  |  |
| Cc1n[nH]c2ccc(-c3cc(OC[C@@H](N)Cc4ccccc4)cnc3-c3ccc(O)cc3)cc12 | 500 | 1400 |  |  |  |
| Cc1n[nH]c2ccc(-c3cc(OC[C@@H](N)Cc4ccccc4)cnc3-c3cc(F)cc(F)c3O)cc12 | 63 | > 10000 |  |  |  |
